The list is not random: actives were taken first. Their share in the collection is about 8.2%.
M1 agonist: M1 muscarinic receptor agonists, primary screen, CHO-M1 cells, Fluo-4 calcium, agonist mode; 64,000 tested, 3% active; Fluo-4 calcium fluorescence; stronger effect = higher value; AID 626, 2007; B-score at 10 µM; Muscarinic acetylcholine receptor M1;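 active = fluorescence rise, raw or as B-score row- and column-corrected plate score, outside the 99.7% band of its plate's samples, either direction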
RORa activator: activators of orphan receptor RORA, primary screen, cell-based, luminescence | 65,000 tested, 1.5% active | AID 560, 2006 | CHO-K1 Gal4-RORA LBD luciferase reporter; percent increase over mock-subtracted basal signal | Nuclear receptor ROR-alpha (Homo sapiens), P35398 | activation, % at 10 µM;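 active = activation above the mean of all tested compounds plus 3 SD, cut at about 49% in these data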;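 also: 0% = DMSO-treated RORA cells and 100% = added signal equal to DMSO minus mock-transfected cells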
D1 mod: D1 CRE-luciferase signal change, two-sided – cell-based, HEK293 D1, dopamine EC30, D1 allosteric modulator project, primary screen | AID 641, 2007 | dopamine EC30 potentiation; actives deviate in either direction | D(1A) dopamine receptor (Homo sapiens), P21728 | B-score at 10 µM | 58,000 tested, 5.9% active;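 active = luminescence count or its row- and column-corrected plate score outside the 99.7% band of the plate's sample wells, on either side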
SF1 activator: activators of human SF-1, primary screen, cell-based, CHO-K1, Gal4-SF-1 LBD, luciferase luminescence; CHO-K1 Gal4-SF-1 LBD luciferase reporter; % increase over DMSO SF-1-specific signal; activation, % at 10 µM; 65,000 tested, 1.9% active; AID 522, 2006;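 active = activation above the mean activation of all tested compounds plus 3 SD, cut at about 50% in these data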
Target sequence (Q13285 whole entry, looked up, the tested form may be a part): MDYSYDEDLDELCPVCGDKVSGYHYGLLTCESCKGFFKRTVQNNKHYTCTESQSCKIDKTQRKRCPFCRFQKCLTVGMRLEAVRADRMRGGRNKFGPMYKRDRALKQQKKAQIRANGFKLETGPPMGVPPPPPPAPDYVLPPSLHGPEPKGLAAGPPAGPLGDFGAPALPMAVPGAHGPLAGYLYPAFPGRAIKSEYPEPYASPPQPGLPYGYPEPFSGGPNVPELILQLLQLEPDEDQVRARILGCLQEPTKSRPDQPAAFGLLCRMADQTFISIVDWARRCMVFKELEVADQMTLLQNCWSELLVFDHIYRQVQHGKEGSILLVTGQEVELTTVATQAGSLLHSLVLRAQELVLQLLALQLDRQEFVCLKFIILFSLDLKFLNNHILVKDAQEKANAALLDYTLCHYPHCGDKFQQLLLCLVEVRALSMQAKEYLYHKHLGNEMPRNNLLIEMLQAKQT
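Material: Gal4–SF-1 LBD one-hybrid luciferase reporter in CHO-K1 cells | Amount: 4,000 cells per well | Compound dosing: 10 µM single point, 1% DMSO | Schedule: 20 h compound treatment, 37 °C | Measured by: SteadyLite luciferase luminescence | Evaluation: Percent activation versus DMSO | Control set: DMSO-treated SF-1-transfected cells as negative, DMSO-treated mock-transfected cells lacking SF-1 as background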
M1 antagonist: antagonists of rat M1 muscarinic receptor | Muscarinic acetylcholine receptor M1 (Rattus norvegicus), P08482 | CHO-M1 cells, Fluo-4 calcium, ACh EC80 antagonist mode; stronger effect = lower value | B-score at 10 µM | 64,000 tested, 3.4% active;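 active = calcium fluorescence response, raw or row-and-column corrected B-score, differing from the plate sample mean either way at a set confidence level, mostly lower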
HePTP inhibitor: inhibitors of human HePTP phosphatase, primary screen, biochemical, absorbance, leukemia target; AID 521, 2006; inhibition, % at 20 µM; recombinant HePTP phosphatase activity, OD absorbance; 110,000 tested, 0.64% active; Tyrosine-protein phosphatase non-receptor type 7 (Homo sapiens), P35236; in the data active = inhibition above about 50%;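 also: plate controls were vehicle for no effect and reference inhibitor for full effect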
* hit, by the source's call; . = no result shown.

SMILES | M1 agonist | RORa activator | D1 mod | SF1 activator | M1 antagonist | HePTP inhibitor
COc1cc(SC)ccc1C(=O)Nc1ccon1 | 0.312 | 27.2 | 0.247 | 28.0 | 0.928* | -5.1
O=C1C=CC(=O)C(/C(=C/NCc2ccccc2)[N+](=O)[O-])=C1 | . | . | . | . | . | 104.0*
O=C(O)CCCN1C(=O)/C(=C\c2ccc(-c3ccc(Br)cc3)o2)SC1=S | . | . | . | . | . | 94.3*
Cc1sc2ncnc(Sc3nnnn3-c3ccccc3)c2c1C | -0.979 | -33.8 | -4.78* | -29.1 | -0.0978 | 4.9
COc1ccc(S(=O)(=O)N2CCCC(C(=O)O)C2)cc1 (stereo not given) | -0.879 | . | -2.62* | . | -0.0776 | -5.0
CCOC(=O)CC(=O)CSc1nnc2c(n1)[nH]c1ccccc12 | -1.15 | 44.7 | -0.545 | 53.2* | -0.532 | 7.0
O=C(Nc1ccc(Nc2ccccc2)cc1)c1ccco1 | . | 60.3* | . | 87.0* | . | 0.2
CCC(C)NC(=O)Cn1cccc1C(=O)c1ccccc1 (stereo not given) | 0.168 | -6.8 | 0.0157 | 0.4 | 0.411 | 3.7
CC(=O)c1ccc(Oc2ncnc3sccc23)c(CN2CCOCC2)c1 | -2.85* | -20.8 | -1.16 | 1.2 | 0.0286 | 7.3
COCCNC(=O)c1ccc(OC)c(OC)c1 | . | . | . | . | . | -8.6
COCCn1c(SCC(=O)NC(=O)NCc2ccccc2)nc2ccccc21 | 0.657 | -11.8 | 0.426 | 10.5 | 0.00408 | 4.9
CC(C)CC1C(C#N)=C(N)Oc2n[nH]c(-c3ccccc3)c21 (stereo not given) | . | . | . | . | . | -2.4
CCOc1cc(NC2CS(=O)(=O)CC2O)c(OCC)cc1NC(=O)c1ccccc1 (stereo not given) | -0.403 | 9.2 | -0.242 | -13.0 | 2.62* | 1.1
O=C(Nc1ccc2sccc2c1)c1ccc(Cl)s1 | -0.577 | 34.2 | -0.852 | 59.7* | -0.153 | 10.9
COc1ccccc1N/N=C(/C#N)C(N)=S | . | . | . | . | . | -13.7
Cc1ccc2nc(NC(=O)COC(=O)c3ccco3)sc2c1 | -0.218 | 60.6* | . | 29.9 | 0.431 | -1.3
Cc1ccc(-c2ccc(/C=C3/SC(=S)NC3=O)o2)cc1Cl | . | . | . | . | . | 8.2
Cc1cc(C)c2c(=O)[nH]n(C3CCOC(C)(C)C3)c2n1 (stereo not given) | 0.747 | 5.1 | 0.742 | -1.0 | 0.307 | 3.4
O=C(c1ccc(N2CCN(C(=O)c3ccccc3Br)CC2)cc1)c1cccc(F)c1 | . | . | . | . | . | 102.2*
COc1cc(CCC(=O)OCn2nnc3ccccc3c2=O)cc(OC)c1OC | -0.0144 | 6.3 | 0.137 | 12.3 | 2.65* | 4.3
CCN(CC)CCNc1nc2c(c(=O)[nH]c(=O)n2C)n1CC(O)COc1ccc(Cl)cc1Cl (stereo not given) | 1.61 | -8.7 | 0.319 | -4.5 | -0.635 | 12.6
Cc1cc(N2CCN(C)CC2)nc2ccc(NC(=O)c3ccc(Br)o3)cc12 | -0.35 | 16.1 | -4.17* | 34.7 | -2.39 | 7.4
O=C(O)C1CCCCC1C(=O)NCCc1ccc(Cl)cc1 (stereo not given) | -0.646 | -5.1 | -0.0373 | 6.2 | 0.414 | 2.8
CC(C)(C)NC(=O)c1cc2c(ccc3ccccc32)oc1=O | . | . | . | . | . | 2.9
O=C(CCC(=O)c1ccc[nH]1)c1ccc(Cl)cc1 | -0.346 | 25.6 | -1.37 | 51.9* | 0.189 | 9.6
SMILES | M1 agonist | RORa activator | D1 mod | SF1 activator | M1 antagonist | HePTP inhibitor
CN(C)/C=N/c1nc2ccc3c(c2s1)CCCC3 | 0.236 | 65.7* | 0.915 | 59.3* | -0.335 | 7.9
Cc1ccccc1C(=O)Nc1ccc(Br)cn1 | -0.0531 | 67.1* | 0.0351 | 82.4* | -0.674 | 7.4
CCCCC(=O)NC1(C(F)(F)F)C(=O)N(Cc2ccco2)C(C)=C1C(=O)OC (stereo not given) | 0.498 | -5.5 | -0.798 | 1.4 | 0.237 | -6.1
Nc1nonc1C(=O)NCCNCc1ccccc1OCc1ccccc1F | -1.65 | 18.9 | -2.25 | 7.0 | -0.0536 | -6.5
CCCOC(=O)c1ccc(NC(=O)c2ccoc2C)cc1 | -0.701 | 41.8 | -1.09 | 63.4* | -0.0954 | 11.0
CCCN(CCC)CCNC(=O)c1cc2c(=O)n(C)c3ccccc3c2n1C | 0.327 | 20.5 | 0.666 | 21.1 | -1.68 | 13.8
CCOC(=O)N1CCN(C(=O)CCCn2c(=O)[nH]c3ccccc3c2=O)CC1 | -1.12 | -8.6 | -0.882 | -14.3 | 0.0254 | -7.8
CCCC(C(=O)NC1CCCC1)N(Cc1cccs1)C(=O)c1snc(C(N)=O)c1N (stereo not given) | 4.07* | -12.2 | -1.42 | -15.1 | -0.815 | 0.3
OC1(c2cccc(C(F)(F)F)c2)CCN(c2ccc(-c3ccccc3)nn2)CC1 | -0.114 | 66.1* | -0.468 | 38.3 | -0.023 | 17.7
Cc1ccc(C(=O)CSc2nnc(-c3ccco3)n2Cc2ccccc2)cc1 | -0.0111 | 9.2 | -0.749 | 22.9 | -1.15 | 1.9
COc1cccc(Cn2c(NCC(C)C)nc3c2c(=O)n(C)c(=O)n3C)c1 | -0.0362 | -2.8 | . | 24.9 | 0.203 | -0.1
Cc1nc2ccccc2c2oc(C(=O)N3CCN(C(=O)c4ccco4)CC3)cc12 | -0.409 | -19.7 | 1.15 | -1.9 | 0.681 | 7.7
Cc1nc(SCC(=O)NCc2ccccc2)c2c(=O)n(C)c(=O)n(C)c2n1 | -1.73 | 6.0 | 0.283 | -1.7 | -0.495 | 3.0
O=C(O)c1cc(-c2ccc(/C=C3/Sc4ccccc4C3=O)o2)ccc1O | . | . | . | . | . | 102.1*
O=C(NC1C=CS(=O)(=O)C1)c1sc2ccccc2c1Cl (stereo not given) | 0.239 | -7.5 | -0.803 | 1.8 | 0.559 | 2.6
OC(COCC1CC=CCC1)Cn1cnc2ccccc21 (stereo not given) | -2.04 | -26.3 | . | -8.9 | 0.00204 | 5.4
CCOC(=O)c1ccc(-c2ccc(/C=C3/SC(=S)N(CC(=O)O)C3=O)o2)cc1 | . | . | . | . | . | 54.5*
O=C(Nc1nccs1)c1ccc(NC(=O)c2ccco2)cc1 | -0.879 | 53.4* | 0.261 | 55.9* | -0.322 | 3.2
COc1cc(-c2ccc(NC(=O)c3cccnc3)c(OC)c2)ccc1NC(=O)c1cccnc1 | . | . | . | . | . | -9.8
CC(C)CNC(=O)c1cccc(NC(=O)c2ccc(NC(=O)c3ccco3)cc2)c1 | 0.603 | 4.6 | -0.422 | 18.3 | 1.44* | -0.7
Cc1ccccc1CSCC(=O)c1c(N)n(C)c(=O)n(C)c1=O | 0.00838 | 5.2 | -0.135 | 43.0 | 0.154 | -6.3
Clc1ccc(OCCSc2nnnn2-c2ccccc2)cc1 | . | . | . | . | . | -11.9
C=CCn1c(=O)c(C(=O)Nc2ccccc2OC)c(O)c2ccccc21 | -0.455 | 3.4 | 1.31 | 11.0 | -0.116 | 2.6
CCS(=O)(=O)NCCCCc1ccccc1 | -0.0554 | 4.9 | 0.176 | 7.6 | 0.0884 | -3.2
NC1=NC(=O)/C(=C\c2ccc(-c3ccc([N+](=O)[O-])cc3)o2)S1 | . | . | . | . | . | 64.2*
COc1ccccc1OCC(=O)Nc1cccc(-c2nc3ccccc3o2)c1 | 0.474 | 19.6 | 0.247 | 61.4* | -0.0873 | 12.5

Source: PubChem BioAssay (several laboratories)
